Assay outcomes: PubChem BioAssay, several laboratories
Tb MetRS inh = T. brucei MetRS inhibitors, primary screen, biochemical, luminescence; methionyl-tRNA synthetase (Trypanosoma brucei brucei); purified T. brucei MetRS, ATP depletion, Kinase-Glo luminescence; inhibition, % at 11.9 µM; actives 0.4% (n = 360,000); AID 624268, 2012;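 active = inhibition above a per-plate cutoff of the control wells' mean inhibition plus 3 SD, cut at about 5.5% in these data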
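Test system – parasite MetRS enzyme · Reagent – substrates ATP, L-methionine and bulk Escherichia coli tRNA · Doses – 11.9 µM compound single dose, 0.9% DMSO · Times – 15 min enzyme-compound preincubation, 2 h reaction, 10 min detection, 25 °C · Signal – Kinase-Glo luminescence, ATP depletion format · Controls – DMSO-only wells as low control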
GRIN3A LBD mod = binders of NR3A ligand-binding domain, primary screen, biophysical, differential scanning fluorimetry, uHTS; NR3A LBD differential scanning fluorimetry, Tm shift; 0% = protein alone, 100% = glycine-bound protein; Tm shift relative to glycine control, % at 25 µM; Glutamate receptor ionotropic, NMDA 3A (GRIN3A) ligand-binding domain; AID 1259313, 2017; actives 2.5% (n = 340,000);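 active = melting temperature shift of at least 10% of the positive control shift, at one fixed dose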
WT yeast gro inh = growth inhibition of WT strain, primary screen, mitochondrial fusion inhibitor project, WT and mutant strains, chemical genetic; actives 2.1% (n = 190,000); AID 1362, 2008; mitochondrial fusion phenotypic screen; inhibition, % at 10 µM; in the data active = inhibition above about 58%; tested in S. cerevisiae
CHOP inh = inhibitors of CHOP promoter induction, primary screen, cell-based, unfolded protein response, luciferase reporter; actives 3.8% (n = 220,000); AID 2732, 2010; CHO-K1 CHOP-promoter luciferase, tunicamycin-induced, 15-18 h; inhibition, % at 10 µM;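 active = compounds that reduced the stress-induced luciferase reporter signal by more than about 70% of percent inhibition, limit read from the data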
MPTP inh = mitochondrial permeability transition pore inhibitors, primary screen, biochemical, isolated mouse mitochondria, absorbance; actives 1.4% (n = 360,000); inhibition, % at 10 µM; Ca2+ swelling absorbance, 30 min;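 active = inhibition of 50% or more, scaled per plate between neutral and stimulator controls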
EBV gp42 block = Epstein-Barr virus gp42 inhibitors, primary screen, biochemical, uHTS, fluorescence polarization | Glycoprotein 42 (Epstein-Barr virus (strain AG876)), Q1HVG2 | Fluorescence polarization binding assay, mP read-out | inhibition, % (tested at 21.74 µM) | actives 0.42% (n = 220,000) | AID 1085, 2008; in the data active = inhibition above about 50%
Target sequence (Q1HVG2 whole entry, looked up): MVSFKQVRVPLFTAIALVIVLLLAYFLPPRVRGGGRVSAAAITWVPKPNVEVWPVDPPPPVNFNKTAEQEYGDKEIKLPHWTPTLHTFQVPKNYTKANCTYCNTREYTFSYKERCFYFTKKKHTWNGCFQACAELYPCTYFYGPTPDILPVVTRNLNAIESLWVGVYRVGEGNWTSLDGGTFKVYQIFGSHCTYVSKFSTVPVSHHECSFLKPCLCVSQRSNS
A number is an active result; 0 = inactive; - = no result shown. In the library only some 6.4% were active in any assay of this set; here they are far more common.

SMILES | Tb MetRS inh | GRIN3A LBD mod | WT yeast gro inh | CHOP inh | MPTP inh | EBV gp42 block
Cc1cccc(Oc2ccccc2NC(=O)CN2C(=O)NC3(CCCC3)C2=O)c1 | 0 | 0 | - | - | 0 | -
Cc1ccc(C(=O)Nc2ccc(Cl)cn2)cc1S(=O)(=O)N1CCOCC1 | 0 | 19 | 0 | 0 | 0 | 0
CCCCCCSc1ncc(C#N)c(N)n1 | 0 | 0 | 0 | 83.7 | 0 | 0
CCOc1ccc(-c2noc(CCC(=O)O)n2)cc1 | 0 | 0 | 0 | 85 | 0 | 0
Cc1ccc(NC(=O)c2cc(-c3ccccc3)nn2-c2ccccc2)c(Br)c1 | 0 | 0 | 65 | 0 | 0 | 0
Cc1ccc(NC(=S)Nc2ccc3cn[nH]c3c2)cc1 | 0 | 19 | 0 | 0 | 0 | 0
O=c1c(C/C=C/c2ccccc2)c(O)ccn1Cc1cccc(Cl)c1 | 0 | 0 | 0 | 0 | 0 | 0
C=CCn1c(N)cc(=O)nc1SC(C)C(=O)Nc1ccc(C(=O)OCC)cc1 (stereo not given) | 0 | 14.5 | - | - | 0 | -
COC(=O)C1=CO[C@@H](O[C@@H]2OC(CO)[C@@H](O)[C@@H](O)[C@@H]2O)C2C1CC[C@]2(C)O (stereo not given in full) | 0 | 0 | - | - | 0 | -
CCOC(=O)C(Sc1nnc2c3ccccc3n(CC)c2n1)C(=O)OCC | 0 | 0 | 0 | 0 | 0 | 0
Oc1ccccc1-c1cc(C(F)(F)C(F)F)nc(-c2ccccc2)n1 | 0 | 14 | 0 | 0 | 0 | 0
Cc1ccc(S(=O)(=O)Nc2ccc3nc(C)sc3c2)c(C)c1 | 0 | 0 | - | - | 0 | -
O=C(Nc1nnc(Cc2ccccc2F)s1)c1ccccc1Cl | 0 | 0 | - | - | 0 | -
c1ccc(N/N=C(\Cc2nc3ccccc3[nH]2)c2ccccc2)cc1 | 0 | 0 | 72 | 0 | 0 | 0
O=C1C2C3c4ccccc4C(c4ccccc43)C2C(=O)N1c1cccc2cccnc12 (stereo not given) | 0 | 0 | 0 | 0 | 0 | 0
CN1C(=O)c2ccc(NC(=O)c3cccc4ccccc34)cc2C1=O | 0 | 18 | - | - | 0 | -
N#Cc1c(SCC(=O)Nc2cccc(C(F)(F)F)c2)sc2c(O)cc(=O)[nH]c12 | 0 | 10 | - | - | 0 | -
Cc1cc(C)nc(NC(=NCCc2c[nH]c3ccccc23)NC(=O)c2ccco2)n1 | 0 | 0 | 0 | 0 | 0 | 0
OC(CCN1CC2CCC(CC2)C1)(Cc1ccccc1)c1ccco1 (stereo not given) | 0 | 0 | - | - | 0 | -
CC(=O)OC1COC(N2CCc3ccccc32)C(OC(C)=O)C1OC(C)=O (stereo not given) | 0 | 0 | 0 | 0 | 0 | 0
C=CCNC(=S)Nc1ccc2cn[nH]c2c1 | 0 | 0 | - | 0 | 0 | 0
Cc1ccn2cc(-c3ccc(NC(=O)c4ccco4)cc3)nc2c1 | 0 | 29 | 0 | 0 | 0 | 0
Cc1[nH]c2ccc(F)cc2c1CCN(Cc1cccnc1)C(=S)Nc1ccccc1 | 0 | 0 | 0 | 0 | 0 | 0
O=C(N/N=C/c1ccco1)c1cc(-c2cccc(Br)c2)nc2ccccc12 | 0 | 11.8 | 0 | 0 | 0 | 0
CCOC(=O)c1cc(-c2ccccc2)sc1NC(=O)CN1C(=O)c2ccccc2C1=O | 0 | 0 | - | - | 0 | -
SMILES | Tb MetRS inh | GRIN3A LBD mod | WT yeast gro inh | CHOP inh | MPTP inh | EBV gp42 block
Cc1ccc2cc(C=C(C#N)C#N)c(N3CCCCC3)nc2c1 | 0 | 0 | 0 | 0 | 0 | 117
C=C(C)COc1ccc(-c2nc(N)ncc2-c2ccc(OC)c(OC)c2)c(O)c1 | 0 | 0 | - | - | 0 | -
CCn1c(CSc2nccn2C)nc2cc(C(=O)O)ccc21 | 0 | 0 | 0 | 0 | 0 | 71.6
COc1cc(/C=N/N=C2\CC3CCC2(C)C3(C)C)ccc1O (stereo not given) | 0 | 0 | 0 | 77 | 0 | 0
Cc1cc(Cl)ccc1OCC(=O)NNC(=O)C1CCN(c2ncnc3sc(C)c(C)c23)CC1 | 0 | 0 | - | - | 0 | -
COc1cccc(C(=O)NCC(C)(C)SCc2ccc(F)cc2)c1 | 0 | 10 | - | - | 0 | -
CCCc1nc2ccccc2c(=O)n1/N=C/c1ccccc1O | 0 | 0 | 0 | 0 | 0 | 0
O=C(Nc1ccc2[nH]ncc2c1)c1ccccc1Br | 0 | 0 | - | - | 0 | -
COc1ccc(-c2cc(-c3ccc(C)cc3)n[nH]2)c(O)c1 | 0 | 31 | - | - | 0 | -
S=c1[nH]nc(-c2ccc(Cl)cc2)n1-c1ccc(Cl)cc1 | 0 | 0 | - | - | 0 | -
COC(=O)C1=C(C)NC2=C(C(=O)CC(C)(C)C2)C1c1cn(Cc2ccc(Br)cc2)nc1-c1ccccc1 (stereo not given) | 0 | 0 | 70 | 0 | 0 | 0
c1cncc(-c2csc(-c3cccnc3)n2)c1 | 0 | 0 | - | - | 0 | -
C=CCn1nnnc1SCC(=O)Nc1cccc(C(F)(F)F)c1 | 0 | 16 | - | - | 0 | -
Cc1ccc(NC(=O)CSc2nnc(-c3ccccc3Br)o2)cc1C | 0 | 0 | 0 | 0 | 0 | 0
CCCCOc1ccc2ccccc2c1C=O | 0 | 10.2 | 0 | 0 | 0 | 0
O=C(OCCOCCN=C1NS(=O)(=O)c2ccccc21)C1CC(=O)N(c2ccccc2)C1 (stereo not given) | 0 | 0 | 0 | 0 | 0 | 0
c1ccc(Cn2c(SCc3cn4cccnc4n3)nnc2-c2ccco2)cc1 | 0 | 0 | 76 | - | 0 | -
Cc1cc(OCCCC(=O)N2CCCCC2)cc(C)c1Cl | 0 | 0 | 0 | 82.5 | 0 | 0
COc1cccc(/C=C(\C#N)c2nc3ccc(C)cc3[nH]2)c1OCC(=O)O | 0 | 0 | - | - | 0 | -
NC(=O)c1ccc(-c2nnc(Nc3ccc(S(N)(=O)=O)cc3)c3ccccc23)cc1 | 0 | 0 | - | - | 0 | -
O=C(NCc1n[nH]c(=S)n1-c1ccc(F)cc1)c1ccc(S(=O)(=O)N2CCOCC2)cc1 | 0 | 0 | 0 | 82 | 0 | 0
Clc1ccc(-c2nnc(NCc3ccccc3)c3ccccc23)cc1 | 0 | 0 | 73.4 | 0 | 0 | 0
NNC(=O)Nc1cccc(C(F)(F)F)c1 | 0 | 0 | 0 | 0 | 0 | 0
CC(=O)Nc1ccc(OS(=O)(=O)c2ccc(C)cc2C)cc1 | 0 | 15.6 | 0 | 0 | 0 | 0
O=C(Nc1nc(=O)c2ccccc2s1)c1ccc(Cl)cc1 | 0 | 0 | 0 | 75.4 | 0 | 0
SMILES | Tb MetRS inh | GRIN3A LBD mod | WT yeast gro inh | CHOP inh | MPTP inh | EBV gp42 block
CC(C)(C)C(=O)CN1CCN(C2c3ccccc3-c3ccccc32)CC1 | 0 | 0 | 0 | 0 | 0 | 0
CCC1Oc2ccc(C)cc2N(CC(=O)NCCCN2CCCCC2CC)C1=O (stereo not given) | 0 | 0 | 81.4 | 0 | 0 | 0
COc1ccc2[nH]cc(CCNC(=S)NCCc3ccccc3)c2c1 | 0 | 26 | 0 | 0 | 0 | 0
O=C(Nc1cc(C(F)(F)F)ccc1N1CCOCC1)c1n[nH]c(=O)c2ccccc12 | 0 | 0 | 0 | 78 | 0 | 0
Clc1cccc(NCc2cn3cccnc3n2)c1 | 0 | 10.9 | 0 | 0 | 0 | 0
COC(=O)c1cc(C(=O)NC(C)(C)CC(C)(C)C)cc([N+](=O)[O-])c1 | 0 | 0 | 0 | 0 | 0 | 0
O=C(O)c1cc(-c2ccc(/C=C3/SC(=S)N(Cc4ccccc4)C3=O)o2)ccc1Cl | 0 | 0 | 59.9 | 0 | 0 | 0
COCCN1C(=O)CCC1(C)C(=O)Nc1c(C)cccc1C (stereo not given) | 0 | - | - | - | 0 | -
